This note sets out measurements from BindingDB's records for doi:10.1016/j.bmc.2016.04.060 (Chugai Pharmaceutical, 2016).

The assay has as its target Phosphatidylinositol 3-kinase regulatory subunit alpha/4,5-bisphosphate 3-kinase catalytic subunit alpha isoform (Homo sapiens, UniProt P27986+P42336). Nature of the assay: Inhibition of human PI3K p110alpha/p85alpha expressed in baculovirus preincubated for 20 mins followed by addition of phosphorylate phosphatidylinositol-4,5-bisphosphate as substrate and ATP measured after 15 mins by AlphaScreen competition assay. In a few lines: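 Purified baculovirus-expressed human p110/p85α preincubated with compound 20 min at room temperature. Then 4 µM PI(4,5)P2 and 10 µM ATP (5 mM Hepes pH 7.5, 2.5 mM MgCl2) added for 15 min at 37 °C. PIP3 product detected by AlphaScreen competition using GST-GRP1, biotin-PIP3 and anti-GST acceptor/streptavidin donor beads, 1 h at room temperature.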
(In general: In Alpha technology, singlet oxygen from a donor bead excites a nearby acceptor bead.)

Phosphatidylinositol 3-kinase regulatory subunit alpha/4,5-bisphosphate 3-kinase catalytic subunit alpha isoform, sequence (P27986 whole entry, canonical isoform): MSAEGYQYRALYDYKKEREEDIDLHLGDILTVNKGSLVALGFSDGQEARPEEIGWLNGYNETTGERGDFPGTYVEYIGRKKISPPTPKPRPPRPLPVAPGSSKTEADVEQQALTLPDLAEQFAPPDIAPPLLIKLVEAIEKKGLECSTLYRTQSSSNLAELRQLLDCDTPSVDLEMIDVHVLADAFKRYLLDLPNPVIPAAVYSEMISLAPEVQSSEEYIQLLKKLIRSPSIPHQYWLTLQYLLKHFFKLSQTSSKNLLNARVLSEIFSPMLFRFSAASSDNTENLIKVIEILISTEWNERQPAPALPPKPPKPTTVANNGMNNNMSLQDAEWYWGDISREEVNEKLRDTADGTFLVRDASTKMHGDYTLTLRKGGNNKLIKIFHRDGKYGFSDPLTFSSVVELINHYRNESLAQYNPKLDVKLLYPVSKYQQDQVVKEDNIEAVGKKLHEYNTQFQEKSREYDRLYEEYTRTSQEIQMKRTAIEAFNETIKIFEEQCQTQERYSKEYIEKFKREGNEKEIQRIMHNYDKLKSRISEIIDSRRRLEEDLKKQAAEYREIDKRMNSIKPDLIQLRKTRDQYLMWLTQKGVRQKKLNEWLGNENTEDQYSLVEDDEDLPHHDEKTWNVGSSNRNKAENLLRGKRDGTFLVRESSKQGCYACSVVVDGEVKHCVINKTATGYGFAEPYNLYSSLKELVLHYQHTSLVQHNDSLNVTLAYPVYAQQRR
Phosphatidylinositol 3-kinase regulatory subunit alpha/4,5-bisphosphate 3-kinase catalytic subunit alpha isoform, sequence (P42336 whole entry, canonical isoform): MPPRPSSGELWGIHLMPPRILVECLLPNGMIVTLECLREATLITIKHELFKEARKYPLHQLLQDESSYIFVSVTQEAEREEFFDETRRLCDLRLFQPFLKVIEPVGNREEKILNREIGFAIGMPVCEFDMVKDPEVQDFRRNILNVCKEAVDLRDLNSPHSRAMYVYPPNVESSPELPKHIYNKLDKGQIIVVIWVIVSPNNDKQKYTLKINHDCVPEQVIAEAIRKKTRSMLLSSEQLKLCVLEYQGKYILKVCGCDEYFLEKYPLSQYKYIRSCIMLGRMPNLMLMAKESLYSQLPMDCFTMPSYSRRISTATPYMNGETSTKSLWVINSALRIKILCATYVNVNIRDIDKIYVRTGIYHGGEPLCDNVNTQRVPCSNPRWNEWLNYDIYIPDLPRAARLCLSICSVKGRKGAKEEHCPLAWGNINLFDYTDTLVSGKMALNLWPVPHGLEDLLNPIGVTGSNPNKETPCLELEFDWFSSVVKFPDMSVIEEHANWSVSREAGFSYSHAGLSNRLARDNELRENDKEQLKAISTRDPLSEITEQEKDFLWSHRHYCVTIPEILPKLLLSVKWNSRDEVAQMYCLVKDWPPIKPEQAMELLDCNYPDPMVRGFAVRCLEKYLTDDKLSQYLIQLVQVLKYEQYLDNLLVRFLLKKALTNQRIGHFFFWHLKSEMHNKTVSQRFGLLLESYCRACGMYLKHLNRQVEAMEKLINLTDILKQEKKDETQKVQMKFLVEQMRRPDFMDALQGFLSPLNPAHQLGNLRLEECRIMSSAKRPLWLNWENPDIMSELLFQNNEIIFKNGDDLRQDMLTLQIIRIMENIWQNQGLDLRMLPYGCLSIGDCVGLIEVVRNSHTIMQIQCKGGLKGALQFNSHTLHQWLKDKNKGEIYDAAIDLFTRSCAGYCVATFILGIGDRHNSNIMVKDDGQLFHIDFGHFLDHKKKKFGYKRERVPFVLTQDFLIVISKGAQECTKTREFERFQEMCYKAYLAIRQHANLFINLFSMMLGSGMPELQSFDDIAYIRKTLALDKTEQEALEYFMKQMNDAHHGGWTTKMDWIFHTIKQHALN

Usually IC50 stands for the concentration at which inhibition is half-maximal. For `CCN1CCN(c2cc(F)c(NC(=O)N3CCc4c(-c5cnc(N)nc5)nc(N5CCOCC5)nc43)c(F)c2)CC1`, the IC50 came out at 22 nM.
Regarding `CCN1CCN(c2ccc(NC(=O)N3CCc4c(-c5cnc(N)nc5)nc(N5CCOCC5)nc43)c(C)c2)CC1`, the IC50 worked out at 10 nM.
